This is an account of results in ChEMBL document CHEMBL1671619, “Efficacy of pyrvinium pamoate against Cryptosporidium parvum infection in vitro and in a neonatal mouse model” (Antimicrob Agents Chemother, 2008).

The source made the active and inactive calls. No cut-off for these calls is given here. Bounds are passed on as bounds.

The subject of series [1] is Cryptosporidium parvum. As to the kind of experiment: Antimicrobial activity against Cryptosporidium parvum infected in human HCT-8 cells. It is filed as functional, organism-based.
Series [2] deals with Cryptosporidium parvum. As to the kind of experiment: Antimicrobial activity against Cryptosporidium parvum infected in neonatal ICR swiss mouse assessed as reduction in oocyst shedding at 150 mg/kg/day, po measured on day 6. The class given is functional. Details: scale not given: the % may be the effect or the level left.
The test system of series [3] is Cryptosporidium parvum. As to the kind of experiment: Antimicrobial activity against Cryptosporidium parvum infected in SCID mouse assessed as reduction in parasite burden at 100 mg/kg/day, po for 10 days. The class given is functional, organism-based.
Series [4] concerns Cryptosporidium parvum. As to the kind of experiment: Antimicrobial activity against Cryptosporidium parvum infected in SCID mouse assessed as reduction in parasite burden at 200 mg/kg/day, po for 10 days. It is filed as functional, organism-based.
Series [5] relates to HCT-8. Put plainly: Cytotoxicity against human HCT8 cells assessed as reduction in viable cells at 80 uM by neutral red assay. The settings on record: hct-8, 80 µM. The class given is cell-based.
Series [6] concerns HCT-8. Put plainly: Cytotoxicity against human HCT8 cells assessed as reduction in viable cells by neutral red assay. It is filed as cell-based.
The test system of series [7] is Cryptosporidium parvum. Put plainly: Antimicrobial activity against Cryptosporidium parvum infected in human HCT-8 cells after 48 hrs by ELISA. The class given is functional, organism-based. The settings on record: HCT-8, 48 h. The gist of the method:
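HCT-8 monolayers (5 × 10⁴ cells/well, seeded 24 h before) infected with 5 × 10³ Iowa-isolate oocysts in medium with 0.05% bile salts, 90 min at 37°C, then washed. Drug added in growth medium (0.5% DMSO final for DMSO-dissolved drug), 48 h at 37°C. Formalin-fixed; rat anti-sporozoite serum, HRP anti-rat, TMB, A450. Freeze-thawed oocyst background subtracted; % inhibition vs untreated infected wells; triplicate wells, two experiments.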
A general note: An ELISA detects its analyte on a solid surface through an enzyme-linked reagent.

Series [8] deals with HCT-8. Put plainly: Cytotoxicity against human HCT8 cells assessed as reduction in viable cells at 100 uM by neutral red assay. The settings on record: hct-8, 100 µM. The class given is cell-based.
Series [9] deals with Cryptosporidium parvum. As to the kind of experiment: Antimicrobial activity against Cryptosporidium parvum infected in neonatal BALB/C mouse assessed as reduction in oocyst shedding at 5 mg/kg/day, po for 4 days treated 3 days postinfection. The class given is functional. Further details: scale not given: the % may be the effect or the level left. The method in brief: (§1)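 3-day-old BALB/c mice infected orally with 10⁵ Iowa-isolate oocysts. Oral dosing from day 3 post-infection, 4 or 6 consecutive days, in water with 5% DMSO or 5–10% ethanol final; vehicle controls matched. Euthanized day 9 post-infection. Distal-colon stool smears (2–3 μl) were methanol-fixed and IFA-stained. Oocysts counted over 21 fields at ×400 along a transect; reduction expressed relative to vehicle controls.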

In series [10] the test system is Cryptosporidium parvum. As to the kind of experiment: Antimicrobial activity against Cryptosporidium parvum infected in neonatal BALB/C mouse assessed as reduction in oocyst shedding at 12.5 mg/kg/day, po for 4 days treated 3 days postinfection. It is filed as functional. Details: scale not given: the % may be the effect or the level left. The method in brief: as §1

Series [11] relates to Cryptosporidium parvum. Put plainly: Antimicrobial activity against Cryptosporidium parvum infected in neonatal BALB/C mouse assessed as reduction in oocyst shedding at 5 mg/kg/day, po for 6 days treated 3 days postinfection. Further details: scale not given: the % may be the effect or the level left. It is filed as functional. The method in brief: as §1
The subject of series [12] is Cryptosporidium parvum. Put plainly: Antimicrobial activity against Cryptosporidium parvum infected in neonatal BALB/C mouse assessed as reduction in trophozoites in ileum at 5 mg/kg/day, po for 6 days by hematoxylin and eosin staining. The class given is functional. Further details: scale not given: the % may be the effect or the level left. The method in brief: (§2)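 Infected neonatal BALB/c mice (10⁵ oocysts orally at 3 days old) dosed orally for 6 days from day 3; killed day 9. 1-cm ileal sections (1–6 cm proximal to appendix), appendix/ileocecal junction, and distal colon were formalin-fixed and H&E-stained. Trophozoites per 1,000 epithelial cells scored blind by two readers on duplicate sections. Per-mouse summary score summed across sections; compared with vehicle controls.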

Series [13] has as its system Cryptosporidium parvum. Put plainly: Antimicrobial activity against Cryptosporidium parvum infected in neonatal BALB/C mouse assessed as reduction in trophozoites in appendix at 5 mg/kg/day, po for 6 days by hematoxylin and eosin staining. It is filed as functional. Further details: scale not given: the % may be the effect or the level left. The gist of the method: as §2

The subject of series [14] is Cryptosporidium parvum. As to the kind of experiment: Antimicrobial activity against Cryptosporidium parvum infected in neonatal BALB/C mouse assessed as reduction in trophozoites in colon at 5 mg/kg/day, po for 6 days by hematoxylin and eosin staining. It is filed as functional. Further details: scale not given: the % may be the effect or the level left. The gist of the method:
as §2

The subject of series [15] is Cryptosporidium parvum. As to the kind of experiment: Antimicrobial activity against Cryptosporidium parvum infected in neonatal BALB/C mouse assessed as reduction in number of trophozoites at 5 mg/kg/day, po for 6 days. The class given is functional. Details: scale not given: the % may be the effect or the level left. The settings on record: in the assay text read “100 mg/kg/day” for “5 mg/kg/day”. The gist of the method: as §2

The test system of series [16] is HCT-8. As to the kind of experiment: Cytotoxicity against human HCT8 cells assessed as reduction in viable cells after 48 hrs by MTS assay. The class given is cell-based. The settings on record: hct-8, 48 h. (Tetrazolium dyes change colour on reduction, which living cells bring about.)
Series [17] has as its system HCT-8. As to the kind of experiment: Cytotoxicity against human HCT8 cells assessed as reduction in viable cells after 48 hrs at 1.6 uM by MTS assay. The class given is cell-based. The settings on record: hct-8, 48 h.
The test system of series [18] is Cryptosporidium parvum. Put plainly: Antimicrobial activity against Cryptosporidium parvum infected in neonatal BALB/C mouse assessed as reduction in oocyst shedding at 100 mg/kg/day, po for 4 days treated 3 days postinfection. The class given is functional. Details: scale not given: the % may be the effect or the level left. The gist of the method: (§3)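 3-day-old BALB/c mice were inoculated orally with 10⁵ Iowa-isolate oocysts, and oral daily dosing started 3 days postinfection; water-treated mice served as vehicle controls. Mice were killed on day 9. Distal-colon stool (2–3 μl) was smeared, methanol-fixed and IFA-stained, and oocysts were counted over 21 fields at ×400. % reduction was taken versus vehicle mice; Mann-Whitney tests were used.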

Series [19] relates to Cryptosporidium parvum. Put plainly: Antimicrobial activity against Cryptosporidium parvum infected in neonatal BALB/C mouse assessed as reduction in oocyst shedding at 100 mg/kg/day, po for 6 days treated 3 days postinfection. The class given is functional. Details: scale not given: the % may be the effect or the level left. The method in brief: as §3
Series [20] relates to Cryptosporidium parvum. As to the kind of experiment: Antimicrobial activity against Cryptosporidium parvum infected in neonatal ICR swiss mouse assessed as reduction in oocyst shedding at 50 mg/kg/day, po measured on day 6. The class given is functional. Further details: scale not given: the % may be the effect or the level left.
For series [21], the system named is Cryptosporidium parvum. As to the kind of experiment: Antimicrobial activity against Cryptosporidium parvum infected in human HCT-8 cells assessed as growth inhibition after 48 hrs by ELISA. The class given is functional. The method in brief:
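HCT-8 cells seeded at 5 × 10⁴/well 24 h before infection, then infected with 5 × 10³ Iowa-isolate oocysts in RPMI/10% FBS/0.05% bile salts for 90 min at 37°C and washed. Drug was added and cells incubated 48 h at 37°C, formalin-fixed, then probed with rat anti-sporozoite serum, HRP anti-rat and TMB, read at A450. Freeze-thawed-oocyst background was subtracted; % inhibition was taken versus untreated infected wells. Triplicate wells, two experiments.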

In series [22] the test system is Cryptosporidium parvum. Put plainly: Antimicrobial activity against Cryptosporidium parvum GCH1 infected in MDBK cells after 48 hrs by ELISA. It is filed as functional.
Series [23] relates to Cryptosporidium parvum. Put plainly: Antimicrobial activity against Cryptosporidium parvum infected in neonatal BALB/C mouse assessed as reduction in trophozoites in ileum at 100 mg/kg/day, po for 6 days by hematoxylin and eosin staining. It is filed as functional. Further details: scale not given: the % may be the effect or the level left. The method in brief: (§4)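 Neonatal BALB/c mice were infected orally with 10⁵ oocysts and dosed orally for 6 days from day 3 postinfection, with necropsy on day 9. 1-cm sections of ileum (1–6 cm proximal to appendix), appendix/ileocecal junction and distal colon were formalin-fixed and H&E-stained. Two blinded readers counted trophozoites per 1,000 epithelial cells on duplicate sections. The per-mouse summary score summed all sections; comparison was against water-vehicle controls.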

The test system of series [24] is Cryptosporidium parvum. As to the kind of experiment: Antimicrobial activity against Cryptosporidium parvum infected in neonatal BALB/C mouse assessed as reduction in trophozoites in appendix at 100 mg/kg/day, po for 6 days by hematoxylin and eosin staining. The class given is functional. Details: scale not given: the % may be the effect or the level left. The method in brief:
as §4

Series [25] deals with Cryptosporidium parvum. Put plainly: Antimicrobial activity against Cryptosporidium parvum infected in neonatal BALB/C mouse assessed as reduction in trophozoites in colon at 100 mg/kg/day, po for 6 days by hematoxylin and eosin staining. It is filed as functional. Details: scale not given: the % may be the effect or the level left. The method in brief: as §4
Series [26] deals with Cryptosporidium parvum. As to the kind of experiment: Antimicrobial activity against Cryptosporidium parvum infected in neonatal BALB/C mouse assessed as reduction in number of trophozoites at 5 mg/kg/day, po for 6 days. Further details: scale not given: the % may be the effect or the level left.

Broadly, the IC50 is the concentration that inhibits the measured activity by half. As for `CC(=O)Oc1ccccc1C(=O)Nc1ncc([N+](=O)[O-])s1` [NITAZOXANIDE], in the series on Cryptosporidium parvum [1], the IC50 worked out at 3.8 µM. In the series on Cryptosporidium parvum [2], the Activity is recorded as under 5%. For the same compound, the outcome in the series with Cryptosporidium parvum [3] and in the series on Cryptosporidium parvum [4] was inactive.

Regarding `CCN(CC)CCCC(C)Nc1ccnc2cc(Cl)ccc12` (stereo not drawn) [CHLOROQUINE], the Activity is 12% with HCT-8 [5], under 5% in the series with HCT-8 [6] and 15% in the series on HCT-8 [8]. Also, 27 µM corresponded to half-maximal inhibition in the series with Cryptosporidium parvum [7] (IC50).

Consider `Cc1cc(/C=C/c2ccc3cc(N(C)C)ccc3[n+]2C)c(C)n1-c1ccccc1` [PYRVINIUM], for which the Activity with Cryptosporidium parvum [9] was determined as 92.6%; with Cryptosporidium parvum [10], 89.3%; in the series with Cryptosporidium parvum [11], 96.6%; with Cryptosporidium parvum [12], 90%; with Cryptosporidium parvum [13] it was 90%; with Cryptosporidium parvum [14], 90%. Also, the Activity in the series with Cryptosporidium parvum [15] is given as 99%; with HCT-8 [16] it was under 15%; in the series with HCT-8 [17] it was 40%. This compound had a half-inhibitory concentration (IC50) with Cryptosporidium parvum [7] of 0.354 µM.

On to `NC[C@@H]1O[C@H](O[C@H]2[C@@H](O)[C@H](O[C@@H]3[C@@H](O)[C@H](N)C[C@H](N)[C@H]3O[C@H]3O[C@H](CO)[C@@H](O)[C@H](O)[C@H]3N)O[C@@H]2CO)[C@H](N)[C@@H](O)[C@@H]1O` [PAROMOMYCIN], for which the Activity is on record as 95% with Cryptosporidium parvum [18]; 96.4% with Cryptosporidium parvum [19]; under 2% with Cryptosporidium parvum [20]; over 80% with Cryptosporidium parvum [22]; 90% in the series on Cryptosporidium parvum [23]; 90% in the series with Cryptosporidium parvum [24]. Also, the Activity is 90% in the series on Cryptosporidium parvum [25] and 85% in the series with Cryptosporidium parvum [26]. Further, the “inhibition (INH)” value in the series on Cryptosporidium parvum [21] was found to be 40%. In the series with Cryptosporidium parvum [7], the IC50 was 711 µM.
